According to ChEMBL document CHEMBL1147762, “A new chemical tool for exploring the physiological function of the PDE2 isozyme” (Bioorg Med Chem Lett, 2006):

Columns and labels:
[1] = target: Mitogen-activated protein kinase 13 (Homo sapiens) (UniProt O15264); assay: Inhibition of SAPK4 at 10 uM
Phosphodiesterase 3 = Phosphodiesterase 3 (Homo sapiens, UniProt Q14432+Q13370); assay: Inhibitory activity against PDE3 by scintillation proximity assay; type: protein assay
How it was run: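 Phosphodiesterase inhibition run as a scintillation proximity assay, with enzyme at a concentration in the linear range. Final substrate was 1 µM, below one-third of the enzyme K_M, so that IC50 approximates Ki. Values are means of n experiments with standard deviation.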

[2] = target: Serotonin 3 (5-HT3) receptor (Homo sapiens) (UniProt P46098+A5X5Y0+O95264+Q70Z44+Q8WXA8); assay: Percentage binding to serotonin 5HT3 at 10 uM; type: protein-complex assay
[3] = target: B1 bradykinin receptor (Homo sapiens) (UniProt P46663); assay: Percentage binding to bradykinin B1 at 10 uM
[4] = target: D(2) dopamine receptor (Homo sapiens) (UniProt P14416); assay: Percentage binding to dopamine D2 at 10 uM
[5] = target: 5-hydroxytryptamine receptor 7 (Homo sapiens) (UniProt P34969); assay: Percentage binding to serotonin 5HT7 at 10 uM
[6] = target: 5-hydroxytryptamine receptor 4 (Homo sapiens) (UniProt Q13639); assay: Percentage binding to serotonin 5HT4 at 10 uM
[7] = target: Ribosomal protein S6 kinase (P70S6K) (Homo sapiens) (UniProt Q9UBS0+P23443); assay: Inhibition of p70S6K at 10 uM; type: protein-complex assay
[8] = target: Platelet-activating factor receptor (Homo sapiens) (UniProt P25105); assay: Percentage binding to PAF at 10 uM
[9] = target: Mu-type opioid receptor (Homo sapiens) (UniProt P35372); assay: Percentage binding to opioid mu at 10 uM
[10] = target: Beta-1 adrenergic receptor (Homo sapiens) (UniProt P08588); assay: Percentage binding to adrenergic beta-1 receptor at 10 uM
[11] = target: Histamine H3 receptor (Homo sapiens) (UniProt Q9Y5N1); assay: Percentage binding to histamine H3 at 10 uM
[12] = target: Cyclin-dependent kinase 2 (Homo sapiens) (UniProt P24941); assay: Inhibition of CDK2 at 10 uM
[13] = target: cGMP-specific 3',5'-cyclic phosphodiesterase (Homo sapiens, UniProt O76074); assay: Inhibitory activity against PDE5 by scintillation proximity assay
How it was run: (§1)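 Scintillation proximity assay for phosphodiesterase inhibition. Enzyme is used at a concentration within the linear range, and its KM was measured. Final substrate concentration is 1 µM, below one-third of KM, so IC50 approximates Ki. Results are means of n experiments with standard deviation.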

[14] = target: Protein kinase C alpha type (Homo sapiens) (UniProt P17252); assay: Inhibition of PKCalpha at 10 uM
[15] = Half life in rat liver microsome; type: ADME; conditions: liver microsomes
[16] = target: Dual specificity tyrosine-phosphorylation-regulated kinase 1A (Homo sapiens) (UniProt Q13627); assay: Inhibition of DYRK1A at 10 uM
[17] = target: Serine/threonine-protein kinase Chk1 (Homo sapiens) (UniProt O14757); assay: Inhibition of CHK1 at 10 uM
[18] = target: D(3) dopamine receptor (Homo sapiens) (UniProt P35462); assay: Percentage binding to dopamine D3 at 10 uM
[19] = target: MAP kinase-activated protein kinase 2 (Homo sapiens) (UniProt P49137); assay: Inhibition of MAPKAPK2 at 10 uM
[20] = target: 3-phosphoinositide-dependent protein kinase 1 (Homo sapiens) (UniProt O15530); assay: Inhibition of PDK1 at 10 uM
[21] = Cmax in rat; type: ADME, organism-based; conditions: Sprague-Dawley, in vivo
How it was run: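 Sprague–Dawley rats were dosed intravenously at 1 mg/kg in EtOH:PEG 400:H2O (1:4:5) and orally at 30 mg/kg in 0.5% methylcellulose.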

[22] = target: Sodium-dependent noradrenaline transporter (Homo sapiens) (UniProt P23975); assay: Activity against norepinephrine uptake at 10 uM
[23] = target: Tyrosine-protein kinase CSK (Homo sapiens) (UniProt P41240); assay: Inhibition of CSK at 10 uM
[24] = target: Substance-P receptor (Homo sapiens) (UniProt P25103); assay: Percentage binding to neurokinin K1 at 10 uM
[25] = Percentage binding to GABA at 10 uM
How it was run: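 Single-concentration screen within a panel of 54 receptors and ion channels, measuring binding or interaction at each target.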

[26] = target: D(1A) dopamine receptor (Homo sapiens) (UniProt P21728); assay: Percentage binding to dopamine D1 at 10 uM
[27] = target: 5-hydroxytryptamine receptor 2C (Homo sapiens) (UniProt P28335); assay: Percentage binding to serotonin 5HT2C at 10 uM
[28] = target: Polyunsaturated fatty acid 5-lipoxygenase (Homo sapiens) (UniProt P09917); assay: Inhibition of 5LOX at 10 uM
[29] = target: High affinity cAMP-specific and IBMX-insensitive 3',5'-cyclic phosphodiesterase 8B (Homo sapiens, UniProt O95263); assay: Inhibitory activity against PDE8B by scintillation proximity assay; how it was run: as §1
[30] = target: Mitogen-activated protein kinase 1 (Homo sapiens) (UniProt P28482); assay: Inhibition of MAPK2 at 10 uM
[31] = target: Cyclooxygenase (Homo sapiens) (UniProt P35354+P23219); assay: Inhibition of COX at 10 uM; type: protein assay
[32] = Tmax in rat; type: ADME, organism-based; conditions: Sprague-Dawley, in vivo
[33] = target: Histamine H1 receptor (Homo sapiens) (UniProt P35367); assay: Percentage binding to histamine H1 at 10 uM
[34] = target: Mitogen-activated protein kinase 8 (Homo sapiens) (UniProt P45983); assay: Inhibition of JNK1a1 at 10 uM
[35] = target: Mitogen-activated protein kinase 12 (Homo sapiens) (UniProt P53778); assay: Inhibition of SAPK3 at 10 uM
[36] = target: Mitogen-activated protein kinase 11 (Homo sapiens) (UniProt Q15759); assay: Inhibition of SAPK2b at 10 uM
[37] = target: MAP kinase-activated protein kinase 5 (Homo sapiens) (UniProt Q8IW41); assay: Inhibition of PRAK at 10 uM
[38] = target: Melanocortin receptor 4 (Homo sapiens) (UniProt P32245); assay: Percentage binding to MCR4 at 10 uM
[39] = target: Thyroid hormone receptor (Homo sapiens) (UniProt P10827+P10828); assay: Percentage binding to thyroid hormone receptor at 10 uM; type: protein-complex assay
[40] = Oral bioavailability in rat; type: ADME, organism-based; conditions: Sprague-Dawley, in vivo
How it was run: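 Sprague–Dawley rats were dosed intravenously at 1 mg/kg in EtOH:PEG 400:H2O (1:4:5) and orally at 30 mg/kg in 0.5% methylcellulose. Plasma was sampled at 0.083, 0.25, 0.5, 1, 2, 4, 6 and 8 h after dosing and analysed.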

[41] = target: Sodium-dependent serotonin transporter (Homo sapiens) (UniProt P31645); assay: Activity against serotonin uptake at 10 uM
[42] = target: Muscarinic acetylcholine receptor M1 (Homo sapiens) (UniProt P11229); assay: Percentage binding to muscarinic M1 at 10 uM

Sequence of Mitogen-activated protein kinase 8 (Homo sapiens) (P45983 whole entry): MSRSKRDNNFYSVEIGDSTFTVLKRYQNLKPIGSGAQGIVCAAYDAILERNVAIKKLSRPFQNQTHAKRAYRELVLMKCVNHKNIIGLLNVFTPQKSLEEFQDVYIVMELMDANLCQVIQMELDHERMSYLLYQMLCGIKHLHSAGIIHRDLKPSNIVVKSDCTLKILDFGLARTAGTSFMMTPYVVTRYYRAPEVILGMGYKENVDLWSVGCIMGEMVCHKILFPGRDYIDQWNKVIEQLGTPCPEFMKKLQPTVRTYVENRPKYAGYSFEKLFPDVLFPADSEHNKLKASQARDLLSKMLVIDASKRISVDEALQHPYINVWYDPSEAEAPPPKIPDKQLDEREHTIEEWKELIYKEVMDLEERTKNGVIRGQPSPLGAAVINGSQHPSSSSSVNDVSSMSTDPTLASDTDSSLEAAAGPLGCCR
Sequence of 5-hydroxytryptamine receptor 2C (Homo sapiens) (P28335 whole entry): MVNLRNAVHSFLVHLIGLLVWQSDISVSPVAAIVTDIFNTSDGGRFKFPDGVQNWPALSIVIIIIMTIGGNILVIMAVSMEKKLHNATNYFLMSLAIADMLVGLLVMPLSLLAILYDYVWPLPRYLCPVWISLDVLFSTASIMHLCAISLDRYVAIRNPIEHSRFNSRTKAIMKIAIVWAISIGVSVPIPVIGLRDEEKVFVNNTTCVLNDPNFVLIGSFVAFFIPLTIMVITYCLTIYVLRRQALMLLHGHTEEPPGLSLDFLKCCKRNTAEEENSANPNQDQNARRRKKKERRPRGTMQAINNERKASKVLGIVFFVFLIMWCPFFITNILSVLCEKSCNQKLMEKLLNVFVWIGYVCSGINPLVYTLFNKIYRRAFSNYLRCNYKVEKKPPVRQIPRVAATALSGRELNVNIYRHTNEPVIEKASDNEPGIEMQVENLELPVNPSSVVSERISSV
Sequence of D(1A) dopamine receptor (Homo sapiens) (P21728 whole entry): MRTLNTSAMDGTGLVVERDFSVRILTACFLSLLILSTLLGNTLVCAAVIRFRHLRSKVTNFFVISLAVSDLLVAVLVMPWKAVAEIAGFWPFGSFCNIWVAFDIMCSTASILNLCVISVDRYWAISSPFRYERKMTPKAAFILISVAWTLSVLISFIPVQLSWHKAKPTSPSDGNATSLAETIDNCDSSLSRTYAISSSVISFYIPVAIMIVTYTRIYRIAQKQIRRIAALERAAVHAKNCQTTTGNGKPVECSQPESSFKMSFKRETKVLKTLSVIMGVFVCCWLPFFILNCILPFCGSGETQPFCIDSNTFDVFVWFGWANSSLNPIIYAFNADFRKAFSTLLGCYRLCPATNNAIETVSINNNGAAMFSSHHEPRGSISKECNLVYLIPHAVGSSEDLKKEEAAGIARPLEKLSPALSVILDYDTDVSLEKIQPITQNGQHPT
Sequence of 5-hydroxytryptamine receptor 7 (Homo sapiens) (P34969 whole entry): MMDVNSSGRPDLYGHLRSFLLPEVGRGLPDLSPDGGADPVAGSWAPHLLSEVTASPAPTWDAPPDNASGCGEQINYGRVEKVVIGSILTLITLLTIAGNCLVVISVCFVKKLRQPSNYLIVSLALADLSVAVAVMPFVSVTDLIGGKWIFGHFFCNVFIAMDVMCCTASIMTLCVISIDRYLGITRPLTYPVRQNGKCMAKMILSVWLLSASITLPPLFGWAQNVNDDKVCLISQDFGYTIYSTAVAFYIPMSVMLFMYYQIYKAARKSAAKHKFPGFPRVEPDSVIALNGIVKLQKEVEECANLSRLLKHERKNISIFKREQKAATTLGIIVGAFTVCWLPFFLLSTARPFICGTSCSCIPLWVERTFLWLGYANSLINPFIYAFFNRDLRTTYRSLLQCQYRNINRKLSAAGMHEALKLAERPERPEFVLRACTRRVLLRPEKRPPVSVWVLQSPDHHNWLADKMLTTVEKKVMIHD
Sequence of Substance-P receptor (Homo sapiens) (P25103 whole entry): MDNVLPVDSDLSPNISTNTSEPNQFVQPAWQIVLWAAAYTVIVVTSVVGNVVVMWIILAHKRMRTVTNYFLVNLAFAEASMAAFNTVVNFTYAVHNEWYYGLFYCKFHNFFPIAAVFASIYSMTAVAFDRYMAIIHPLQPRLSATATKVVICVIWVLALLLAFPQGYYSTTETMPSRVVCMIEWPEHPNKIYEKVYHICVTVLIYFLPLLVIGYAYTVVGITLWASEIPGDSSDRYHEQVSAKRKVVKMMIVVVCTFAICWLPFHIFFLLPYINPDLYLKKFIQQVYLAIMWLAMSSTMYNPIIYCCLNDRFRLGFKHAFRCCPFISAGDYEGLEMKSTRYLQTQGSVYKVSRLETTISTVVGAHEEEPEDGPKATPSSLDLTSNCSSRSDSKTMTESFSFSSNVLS
Sequence of Histamine H1 receptor (Homo sapiens) (P35367 whole entry): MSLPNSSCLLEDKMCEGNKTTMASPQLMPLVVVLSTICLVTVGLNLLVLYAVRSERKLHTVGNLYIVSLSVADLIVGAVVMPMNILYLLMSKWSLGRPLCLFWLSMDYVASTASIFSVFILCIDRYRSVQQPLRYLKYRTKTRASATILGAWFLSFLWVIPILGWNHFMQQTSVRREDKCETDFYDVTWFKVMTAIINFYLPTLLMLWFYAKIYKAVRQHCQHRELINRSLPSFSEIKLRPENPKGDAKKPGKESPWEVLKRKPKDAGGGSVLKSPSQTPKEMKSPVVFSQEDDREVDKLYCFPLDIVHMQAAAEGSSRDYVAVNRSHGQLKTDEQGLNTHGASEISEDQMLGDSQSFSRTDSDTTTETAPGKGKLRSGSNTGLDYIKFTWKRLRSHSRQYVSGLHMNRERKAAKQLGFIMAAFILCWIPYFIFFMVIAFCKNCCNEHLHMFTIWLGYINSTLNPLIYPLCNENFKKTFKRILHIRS
Sequence of MAP kinase-activated protein kinase 5 (Homo sapiens) (Q8IW41 whole entry): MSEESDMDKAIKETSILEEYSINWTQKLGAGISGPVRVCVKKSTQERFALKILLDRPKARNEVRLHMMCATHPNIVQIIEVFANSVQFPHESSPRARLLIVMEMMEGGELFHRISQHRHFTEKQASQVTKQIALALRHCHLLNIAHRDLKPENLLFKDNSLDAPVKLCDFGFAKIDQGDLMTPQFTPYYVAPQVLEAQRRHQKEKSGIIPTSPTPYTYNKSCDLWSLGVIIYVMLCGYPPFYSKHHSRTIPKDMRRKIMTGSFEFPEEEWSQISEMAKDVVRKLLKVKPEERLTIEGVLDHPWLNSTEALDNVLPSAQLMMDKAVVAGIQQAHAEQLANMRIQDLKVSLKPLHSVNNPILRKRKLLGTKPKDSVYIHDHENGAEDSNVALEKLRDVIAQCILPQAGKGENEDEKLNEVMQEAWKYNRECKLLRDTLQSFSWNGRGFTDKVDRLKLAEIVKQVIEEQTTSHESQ
Sequence of Mitogen-activated protein kinase 1 (Homo sapiens) (P28482 whole entry): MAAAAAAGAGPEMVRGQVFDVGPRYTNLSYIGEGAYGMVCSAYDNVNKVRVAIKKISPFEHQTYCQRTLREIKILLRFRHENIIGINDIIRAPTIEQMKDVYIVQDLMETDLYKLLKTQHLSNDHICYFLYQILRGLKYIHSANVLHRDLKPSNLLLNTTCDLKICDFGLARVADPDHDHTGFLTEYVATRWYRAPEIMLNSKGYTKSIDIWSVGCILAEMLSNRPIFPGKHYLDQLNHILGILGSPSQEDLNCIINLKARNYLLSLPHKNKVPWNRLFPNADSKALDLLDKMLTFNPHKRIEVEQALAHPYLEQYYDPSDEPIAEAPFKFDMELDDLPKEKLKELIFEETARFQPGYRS
Sequence of Sodium-dependent noradrenaline transporter (Homo sapiens) (P23975 whole entry): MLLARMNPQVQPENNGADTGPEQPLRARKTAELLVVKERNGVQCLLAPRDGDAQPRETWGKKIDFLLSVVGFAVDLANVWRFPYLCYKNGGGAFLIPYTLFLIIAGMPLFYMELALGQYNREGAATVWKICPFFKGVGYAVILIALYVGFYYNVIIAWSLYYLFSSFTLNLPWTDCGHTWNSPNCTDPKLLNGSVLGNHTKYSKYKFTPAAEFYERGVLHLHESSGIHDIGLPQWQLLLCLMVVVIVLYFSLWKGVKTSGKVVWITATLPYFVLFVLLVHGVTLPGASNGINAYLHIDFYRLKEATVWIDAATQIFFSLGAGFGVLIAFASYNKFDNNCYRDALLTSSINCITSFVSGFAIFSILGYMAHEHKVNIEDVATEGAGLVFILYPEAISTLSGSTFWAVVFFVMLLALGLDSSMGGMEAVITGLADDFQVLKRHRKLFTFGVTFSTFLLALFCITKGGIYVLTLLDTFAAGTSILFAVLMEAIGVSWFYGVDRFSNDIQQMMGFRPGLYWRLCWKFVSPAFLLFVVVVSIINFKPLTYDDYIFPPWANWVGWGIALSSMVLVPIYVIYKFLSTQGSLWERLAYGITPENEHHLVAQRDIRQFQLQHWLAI

In the case of `CN1C(=O)C(C(=O)Nc2nncs2)c2cc3occc3cc21` (stereo not drawn), the inhibition [1] is reported as 13%, the IC50 (Phosphodiesterase 3) is reported as greater than 16 µM and the Activity [2] is reported as 0%. For the same compound, the Activity [3] was 0%, the Activity [4] was 12% and the Activity [5] was 0%. For the same compound, the Activity [6] was 0%, the inhibition [7] was 23% and the Activity [8] was 21%. For the same compound, the Activity [9] was 3%, the Activity [10] was 15% and the Activity [11] was 0%. The inhibition [12] was 2%, the IC50 [13] was greater than 16 µM and the inhibition [14] was 13%. It also gave a half-life [15] of 83 min, an inhibition [16] of 53% and an inhibition [17] of 0%. The Activity [18] was 0%, the inhibition [19] was 8% and the inhibition [20] was 0%. For the same compound, the Cmax [21] was 8300 ng/mL, the Activity [22] was 12% and the inhibition [23] was 5%. It also gave an Activity [24] of 0%, an Activity [25] of 3% and an Activity [26] of 5%. It also gave an Activity [27] of 0%, an inhibition [28] of 35% and an IC50 [29] greater than 16 µM. It also gave an inhibition [30] of 12%, an inhibition [31] of 0% and a Tmax [32] of 48 min. For the same compound, the Activity [33] was 7%, the inhibition [34] was 0% and the inhibition [35] was 7%. For the same compound, the inhibition [36] was 5%, the inhibition [37] was 28% and the Activity [38] was 12%. For the same compound, the Activity [39] was 0%, the bioavailability [40] was 41% and the Activity [41] was 0%. For the same compound, the Activity [42] was 9%.
